b-catenin transl = modulators of beta-catenin nuclear translocation; hit rate 0.3% among 190,000; HeLa beta-catenin nuclear translocation, immunofluorescence imaging; AID 1665; nuclear translocation activity, % at 5 µM;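 active = nuclear translocation activity above 50% at 5 µM, with a well cell count of 50 or more; inconclusive = wells under 50 cells across six images, flagged as toxic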;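 note: per-cell ratio of nuclear to cytoplasmic median beta-catenin stain intensity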
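Signal – beta-catenin immunofluorescence imaging with DAPI · Test system – human HeLa cell line · Dosing – 5 µM primary single dose, 0.1% DMSO, 0.02–20 µM confirmation series · Measure – % activation, nuclear-to-cytoplasmic median beta-catenin signal ratio per cell · Incubation – 24 h compound exposure at 37°C, 5% CO2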
Ins promoter up = MIN6 insulin promoter up-regulation; MIN6 insulin promoter-GFP reporter, high-content imaging; active compounds read high; z-score at 5 µM; hit rate 0.3% among 190,000; AID 1625;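 active = z-score above 3 at 5 µM with at least 500 cells counted in the well; inconclusive = wells under 500 cells, flagged as cytotoxic or low count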
Dynein cargo inh = blocks dynein driven cargo transport along microtubules. 3617.4 mouse cells, GR-EGFP nuclear translocation imaging; test concentration mostly 20 µM; stimulated with dexamethasone, 1 µM; active compounds read low. z-score, hits read low. hit rate 0.47% among 220,000;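 active = plate z-score of nuclear minus cytoplasmic receptor signal below a set negative limit, without overly bright fluorescence or cell loss, cut at about -3.5 in these data, passing the limit was not always enough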;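 note: z-score of nuclear minus cytoplasmic ring GR-EGFP intensity difference per well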
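medium = tetracycline-free induction medium containing charcoal-stripped FBS | also added = 1.0 µM final dexamethasone stimulus | schedule = 48 h induction, 1 h compound, 30 min dex at 37 °C | technique = fixed, Hoechst-stained cells imaged at 10x for EGFP | measure = GR-EGFP nuclear translocation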
MT stabilizer = stabilizes microtubules in HeLa cells | HeLa tubulin immunostaining HCS, 24 h; share of cells brighter than vehicle mean+2SD | % tubulin-high responders, % at 10 µM | hit rate 0.83% among 200,000 | AID 2205;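 active = plate Z-score above 3 for both tubulin-high and condensed-nucleus cell shares, with cell loss under 80%, at 10 µM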;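 note: anti alpha tubulin signal scored within the nucleus-defined area of each cell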
Autophagy mod = modulators of autophagy | AID 463193 | MEF GFP-LC3 puncta imaging; test concentration mostly 10 µM | calls only at 10 µM (by protocol) | hit rate 0.98% among 190,000;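 active = percentage of spot-positive cells more than 3 SD above its plate mean, without a fluorescence outlier flag or 80% toxicity; inconclusive = no clear call, values can overlap the other calls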
Each line names hits and unclear results; the compound was inactive in the other large screens. In the library only some 2.3% were active in any assay of this set; here they are far more common.

c1cncc(-c2nc(NCCCN3CCOCC3)c3c4c(sc3n2)CCC4)c1	Autophagy mod active
Cc1c(NC(=O)c2ccc(Br)s2)c(=O)n(-c2ccccc2)n1C	none
CC1CC(O)C(C)CN1 (centres undefined)	none (no result: MT stabilizer, Autophagy mod)
C/C(=N\NS(=O)(=O)c1ccccc1)c1cc(Cl)cc(Cl)c1O	none
Nc1nc(SCC(=O)Nc2ccc([N+](=O)[O-])cc2)n[nH]1	none
CC(C)c1ccc(/C=C(\c2nc3ccccc3[nH]2)S(=O)(=O)c2ccccc2)cc1	MT stabilizer 27.4
COCCn1nnnc1C(C(C)C)N(Cc1ccccc1)Cc1cc2cc(OC)ccc2[nH]c1=O (centres undefined)	none
COc1ccccc1Cn1[nH]nnc1=S	none (no result: MT stabilizer, Autophagy mod)
Cc1nn(Cc2cccc(C(=O)NN)c2)c(C)c1Cl	none (no result: MT stabilizer, Autophagy mod)
COc1ccc(C2CC(=O)c3cnn(-c4nc(C)cc(C)n4)c3C2)cc1 (centres undefined)	MT stabilizer 40.1 (no result: Ins promoter up)
CCOC(=O)c1ccc(NC(=O)N2CCOCC2)cc1	none
O=C(NCCCN1CCCCC1)C1(S(=O)(=O)c2ccc(Cl)cc2)CC1	none (no result: Ins promoter up, Autophagy mod)
COC(=O)CSc1nn(-c2ccc(F)cc2)c(=S)s1	none
Cc1ccnc(N2C(=O)c3cccc4c([N+](=O)[O-])ccc(c34)C2=O)c1	Ins promoter up 3.14
Cc1cc(Nc2nn(C)c(N)c2C#N)ccc1F	Ins promoter up 6
O=c1cc(C(F)(F)F)[nH]c2c(OC(F)(F)F)cccc12	none (no result: MT stabilizer, Autophagy mod)
Cc1ccsc1/C=N\NC(=O)c1n[nH]c2c1CCC2	MT stabilizer 25
CS(=O)(=O)Nc1ccc(C2=NN(S(C)(=O)=O)C(c3ccccc3)C2)cc1 (centres undefined)	none
COc1cc(OC)c(OC)cc1/C=N/NC(=O)CCc1c(C)n[nH]c1C	none (no result: MT stabilizer, Autophagy mod)
COc1ccc(C2/C=C\CN(S(=O)(=O)c3cccc4cccnc34)CC(=O)N2Cc2ccc(F)cc2)cc1 (centres undefined)	Ins promoter up 7.49 (no result: MT stabilizer, Autophagy mod)
CCOC(=O)C1=c2/c(=C/c3ccccc3OC)c(N)c(C#N)n2C(=O)C(c2ccccc2OC)S1 (centres undefined)	Autophagy mod active (no result: b-catenin transl)
COc1ccccc1/C=N/N1C(=O)C(CC(=O)Nc2ccc([N+](=O)[O-])cc2OC)SC1=Nc1cccc(C)c1C (centres undefined)	MT stabilizer 18.9 (no result: Ins promoter up)
CC(C)(C)c1cc(NC(=O)CCl)n(-c2ccccc2)n1	none (no result: MT stabilizer, Autophagy mod)
Cc1c(C(=O)C(=O)N2CC=C(c3ccccc3)CC2)c2ccccc2n1C	b-catenin transl 61.5
Cc1[nH][nH]c(=O)c1C(c1c(C)[nH][nH]c1=O)c1cn(Cc2ccccc2Cl)c2ccccc12	MT stabilizer 25
CCCSc1nc2c(cnn2-c2ccccc2)c(=O)[nH]1	none
COC(=O)/C(=C1/Oc2ccc(C(C)(C)C)cc2S1)C(F)(F)F	none (no result: Ins promoter up)
C=CCN(c1ccccc1)S(=O)(=O)c1cccc(C(=O)OCC(=O)NC2CC2)c1	Autophagy mod active
CCOC(=O)c1[nH]c(C)c(C(=O)Nc2cc(OC)ccc2OC)c1C	b-catenin transl 56, MT stabilizer 27
CCc1ccc(-c2cn(C3CCCCC3)c(=S)[nH]2)cc1	none (no result: Ins promoter up)
Fc1ccccc1-c1nc(NCCCN2CCOCC2)c2ccccc2n1	none
CCc1ccc(S(=O)(=O)/N=C2/C=C(Sc3ncn[nH]3)C(=O)c3ccccc32)cc1	Dynein cargo inh -6.7
CCC/C(O)=C1\C(=O)CC(C)(C)CC1=Nc1ccc(OC)cc1OC	b-catenin transl 76.1 (no result: Ins promoter up)
CC(C)(C)c1ccc(C(=O)CCCSC2=C(C#N)C(c3ccco3)C3=C(CCCC3=O)N2)cc1 (centres undefined)	none
Cc1cc(C(F)(F)F)c(C#N)c(SCC(=O)Nc2nc3cc(Br)ccc3s2)n1	Autophagy mod active (no result: Ins promoter up)
O=C1c2ccccc2-c2onc3ccc(N4CCCC4)c1c23	none
O=[N+]([O-])c1cccc(-c2ccc(/C=N/NC(=S)Nc3ccccc3)o2)c1	Autophagy mod active
Cc1c(C(=O)O)cccc1-c1ccc(/C=C2/NC(=O)N(c3ccccc3)C2=O)o1	Ins promoter up 3.9
CCc1ccc2nc(SCC(=O)N3CC(=O)Nc4ccccc43)c(C#N)cc2c1	Autophagy mod active
COCCOC(=O)c1[nH]c2c(c1C)C(=O)CC(c1ccc(F)cc1)C2 (centres undefined)	b-catenin transl 77.6, MT stabilizer 21.5
